Measurements published in ChEMBL document CHEMBL4145640, “De Novo Design, Synthesis, and Biological Evaluation of 3,4-Disubstituted Pyrrolidine Sulfonamides as Potent and Selective Glycine Transporter 1 Competitive Inhibitors” (J Med Chem, 2018).

How the values were obtained:
[1] = Unbound intrinsic clearance in human liver microsomes at 0.5 uM incubated for 4 hrs by equilibrium dialysis and LC-MS/MS method; format: ADME, microsome
[2] = Unbound intrinsic clearance in rat liver microsomes at 0.5 uM incubated for 4 hrs by equilibrium dialysis and LC-MS/MS method; format: ADME, microsome
Salmonella typhimurium [3] = test: Genotoxicity in Salmonella typhimurium TA100 assessed as induction of mutagenicity by measuring revertant colonies at 0.3 to 1000 ug/well incubated for 48 hrs in presence of liver S9 fraction by mini Ames test; format: toxicity, organism-based; details: salmonella enterica subsp. enterica serovar typhimurium, s9, 48 h
Salmonella typhimurium [4] = test: Genotoxicity in Salmonella typhimurium TA98 assessed as induction of mutagenicity by measuring revertant colonies at 0.3 to 1000 ug/well incubated for 48 hrs in presence of liver S9 fraction by mini Ames test; format: toxicity, organism-based; details: salmonella enterica subsp. enterica serovar typhimurium, s9, 48 h
[5] = target: T1, Sodium- and chloride-dependent glycine transporter 1 (Homo sapiens, UniProt P48067); test: Inhibition of [3H]N-Methyl-SSR504734 binding to human recombinant GlyT1c expressed in CHO cell membranes incubated for 1 hr by liquid scintillation spectrometry
T1 sequence (P48067 whole entry): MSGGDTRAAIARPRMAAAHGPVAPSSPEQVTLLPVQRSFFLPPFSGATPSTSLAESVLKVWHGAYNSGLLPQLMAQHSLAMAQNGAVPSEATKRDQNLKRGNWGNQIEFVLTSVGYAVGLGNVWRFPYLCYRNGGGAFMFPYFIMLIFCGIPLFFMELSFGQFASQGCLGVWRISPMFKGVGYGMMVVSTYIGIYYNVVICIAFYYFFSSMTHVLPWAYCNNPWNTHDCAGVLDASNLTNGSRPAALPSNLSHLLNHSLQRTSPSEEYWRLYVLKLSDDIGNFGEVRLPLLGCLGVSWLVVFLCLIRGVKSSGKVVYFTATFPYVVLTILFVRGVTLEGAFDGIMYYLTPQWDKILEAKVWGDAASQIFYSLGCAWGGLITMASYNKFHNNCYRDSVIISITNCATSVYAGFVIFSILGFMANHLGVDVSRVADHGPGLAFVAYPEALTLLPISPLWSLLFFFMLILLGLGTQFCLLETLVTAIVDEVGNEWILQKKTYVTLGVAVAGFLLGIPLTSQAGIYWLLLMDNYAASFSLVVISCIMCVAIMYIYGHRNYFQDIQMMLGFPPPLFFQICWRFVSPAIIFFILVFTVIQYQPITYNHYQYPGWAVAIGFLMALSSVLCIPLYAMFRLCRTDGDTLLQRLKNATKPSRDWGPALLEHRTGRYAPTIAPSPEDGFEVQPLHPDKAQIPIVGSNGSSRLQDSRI

MDR1 (P-gp) = test: Efflux ratio in MDCK2-MDR1 cells at 1 uM incubated for 1 hr by LC-MS/MS method; format: ADME, cell-based, Canis lupus familiaris; details: dog, MDCK-MDR1
Outline: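 MDCK II cells transfected with MDR1 (human P-gp, lowered canine P-gp) seeded on transwell inserts at 300,000 cells/cm2, media changed day 2, assayed day 4 or 5. Dosed apical or basolateral at 1 µM final (1 mM DMSO stock, 0.1% DMSO) in HBSS + glucose, duplicate, 37 °C for 1 h. Receiver and donor sampled, LC-MS/MS with buspirone internal standard; Papp from ΔQ/Δt·1/(A·C0).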

Mus musculus = test: Inhibition of L687,414-induced hyperactivity in mouse at 1 mg/kg, ip dosed before test; format: functional
[6] = Stability in pH 7 buffer at 1 mg assessed as compound hydrolysis after several days at room temperature by LC/MS analysis; format: physicochemical
[7] = Ratio of free drug level in brain to plasma in rat; format: ADME; details: read-out: BPR

| Compound | CL free [1] | CL free [2] | Activity (Salmonella typhimurium [3]) | Activity (Salmonella typhimurium [4]) | Ki [5] | efflux ratio at 1 h, 1 µM (MDR1 (P-gp)) | inhibition in vivo at 1 mg/kg (Mus musculus) | Stability [6] | Kp uu [7] |
| --- | --- | --- | --- | --- | --- | --- | --- | --- | --- |
| Cn1cnc(S(=O)(=O)N2CC(Nc3ccccc3)C(c3ccccc3)C2)c1 (racemic) | 250 mL/min/kg | 950 mL/min/kg | Non-Toxic | Non-Toxic | 199 nM | 0.9 |  |  |  |
| Cn1cnc(S(=O)(=O)N2C[C@H](Nc3ccc(F)c(OC(F)(F)F)c3)[C@@H](c3ccc(F)cc3)C2)c1 |  |  |  |  |  |  | 100% |  |  |
| Cn1cnc(S(=O)(=O)N2C[C@H]([C@@H]3CCCO3)[C@@H](Nc3cccc(OC(F)(F)F)c3)C2)c1 |  |  |  |  |  |  |  | Stable |  |
| Cn1cnc(S(=O)(=O)N2CC(Nc3cncc(C(F)(F)F)c3)C(c3ccc(F)cc3)C2)c1 (racemic) |  |  | Non-Toxic | Non-Toxic |  |  |  |  |  |
| Cn1cnc(S(=O)(=O)N2CC(Nc3cccc(C(F)(F)F)c3)C(c3ccccc3)C2)c1 (racemic) |  |  | Non-Toxic | Non-Toxic | 8 nM |  |  |  |  |
| Cn1cnc(S(=O)(=O)N2CC(Nc3cccc(Cl)c3)C(c3cccc(F)c3)C2)c1 (racemic) | 1450 mL/min/kg | 4430 mL/min/kg | Non-Toxic | Non-Toxic | 42 nM | 1 |  |  |  |
| Cc1cccc(NC2CN(S(=O)(=O)c3cn(C)cn3)CC2c2ccccc2)c1 (racemic) | 817 mL/min/kg | 1980 mL/min/kg | Non-Toxic | Non-Toxic | 17 to 18 nM | 0.9 |  |  | 0.6 |
| Cn1cnc(S(=O)(=O)N2CC(Nc3cccc(Cl)c3)C(c3ccc(F)cc3)C2)c1 (racemic) | 3380 mL/min/kg | 5830 mL/min/kg | Non-Toxic | Non-Toxic | 3 nM | 1.1 |  |  | 1.7 |
| Cn1cnc(S(=O)(=O)N2CC(Nc3cccc(C(F)(F)F)c3)C(c3cccnc3)C2)c1 (racemic) |  |  | Non-Toxic | Non-Toxic |  |  |  |  |  |
